SENP8 block-1 – SENP8 (human) protease inhibition | recombinant SENP8, Nedd8 substrate fluorescence | inhibition, % at 20 µM | Q96LD8 | 360,000 compounds, 0.64% hits; in the data active means inhibition mostly above about 40%, no sharp cut-off; inactive means mostly below about 27%
SENP8 block-2 – SENP8 protease inhibition. purified SENP8, Z-RLRGG-aminoluciferin cleavage, luminescence. Q96LD8. inhibition, % at 10 µM. AID 2540. 330,000 compounds, 1.2% hits; in the data active means inhibition above about 50%
SENP6 inh – SENP6 protease inhibition; Recombinant SENP6 catalytic domain, aminoluciferin luminescence; inhibition, % at 10 µM; Q9GZR1; 330,000 compounds, 1.8% hits; AID 2599;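 active means inhibition above about 50% at the single tested dose, limit read from the data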
SENP7 block – blocks the human protease SENP7. AID 434973. inhibition, % at 5 µM. recombinant SENP7, Z-RLRGG-aminoluciferin luminescence, 40 min. 330,000 compounds, 1.5% hits;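 active means inhibition above about 50% at the single test dose, limit read from the data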
Apaf-1 inh – inhibitors of human Apaf-1 apoptosome. O14727. reconstituted apoptosome caspase-3 activity, DEVD-Rh110 fluorescence. inhibition, % at 20 µM. 330,000 compounds, 0.71% hits. AID 489030; active means inhibition of at least 40% at 20 µM
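Material: reconstituted apoptosome with Apaf-1, cytochrome c, caspase-9, procaspase-3, dATP / Buffer or medium: pH 7.5 Hepes buffer with CHAPS, BSA, DTT / Also added: cytochrome c with DEVD-Rh110 / Schedule: compound with Apaf-1, dATP, procaspase-3 30 min, then 50 min reaction, room temperature / Technique: rhodamine 110 fluorescence at Ex 480/Em 540 nm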
SENP1 inh – SENP1 (human) catalytic domain inhibition. inhibition, % at 10 µM. 360,000 compounds, 0.21% hits. recombinant SENP1 catalytic domain, CyPet-SUMO1-YPet FRET cleavage;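 active means inhibition at least 30% at 10 µM, raw YFP signal under a set limit, fluorescence ratio 0.5 to 1.5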
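Assay system – human recombinant His6-tagged SENP1 catalytic domain enzyme · Input – SENP1 enzyme, 20 pM final · Buffer or medium – Tris pH 8 buffer plus EDTA, NaCl, BME, BSA, NP40, catalase · Schedule – 50 min reaction at room temperature · Technique – FRET read of cyan and yellow fluorescence · Control set – no-enzyme wells low, DMSO-plus-enzyme wells high control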
Each line names hits and unclear results; the compound was inactive in the other large screens. Compounds with a hit are over-represented: about 2.9% of the library has one in this group of screens.

CCOc1ccc(N=Nc2c(=O)[nH]n3c(C)cc(C)nc23)cc1	SENP8 block-1 53
COc1ccc2ccccc2c1C=NN1CCCCC1	none (no result: SENP8 block-2, SENP6 inh, SENP7 block, Apaf-1 inh)
O=C(N=Nc1c(O)[nH]c2ccccc12)c1ccc2c(c1)OCO2	SENP6 inh 65.6, SENP7 block 90.6
C#CCOCCOCCOCCNc1nc(N2CCN(C(=O)CCCCCCCCCCNC(=O)Cn3cc(CCCCCN)nn3)CC2)nc(N2CCN(C(=O)CCCCCCCCCCNC(=O)[C@@H](CCSC)n3cc(CCO)nn3)CC2)n1	Apaf-1 inh 72.2
Cc1ccccc1/C=N/NC(=O)c1sccc1C	SENP8 block-2 95, SENP6 inh 96, SENP7 block 99
C#CCOCCOCCOCCNc1nc(N2CCN(C(=O)CCCCCCCCCCNC(=O)Cn3cc(C[C@@H](C)O)nn3)CC2)nc(N2CCN(C(=O)CCCCCCCCCCNC(=O)[C@H](CCCCN)n3cc(CCCC(=O)O)nn3)CC2)n1	none
Cc1[nH]n2c(=O)c3c(nc2c1-c1ccc(Cl)cc1)CCC3	none
CCc1nc2ccc(C(=O)NCc3ccc4c(c3)OCO4)cn2c1N(C)CCC(C)C	none (no result: SENP8 block-2, SENP6 inh, SENP7 block, Apaf-1 inh)
CN1CCSc2ccc(C(=O)Nc3cccc(F)c3)cc21	SENP8 block-2 83, SENP6 inh 94, SENP7 block 90
COCCN1CCN(C(=O)c2cc(COc3cc(C)ccc3C)on2)CC1	none
NC(Cc1ccc(F)cc1)c1csc(NC(=O)NC(c2ccccc2)c2ccccc2)n1 (centres undefined)	none (no result: SENP8 block-2, SENP6 inh, SENP7 block, Apaf-1 inh)
COc1cc(C)ccc1S(=O)(=O)NC(=O)C1(C)CCN1C(=O)COc1ccc(Cl)cc1 (centres undefined)	none (no result: SENP8 block-2, SENP6 inh, SENP7 block, Apaf-1 inh)
COc1ccc(C)c2sc(=NC(=O)c3ccc(C(C)=O)cc3)n(C)c12	SENP8 block-2 82, SENP6 inh 89, SENP7 block 97
COC(=O)c1c(NC(=O)COc2ccc(Cl)cc2)sc2c1CC(C)(C)NC2(C)C	Apaf-1 inh 61
CCNC(=O)C1(C)CCCN(C(=O)c2cc(C)n(C(C)(C)C)n2)C1 (centres undefined)	none (no result: SENP8 block-2, SENP6 inh, SENP7 block, Apaf-1 inh)
Nc1[nH]n2c(=O)c3c(nc2c1N=Nc1ccc(Cl)cc1)CCCC3	SENP8 block-1 45
O=C1NC[C@H](CCCCN2CCN(CCC3CCCCC3)C(=O)C2=O)N(CCc2ccc(O)cc2)C1=O	none (no result: SENP8 block-2, SENP6 inh, SENP7 block, Apaf-1 inh)
COc1ccc2[nH]cc(CCNC(=O)/C=C/[C@H]3O[C@@H](n4cnc5c(NC(=O)c6ccccc6)ncnc54)[C@H](O)[C@@H]3O)c2c1	none (no result: SENP8 block-2, SENP6 inh, SENP7 block, Apaf-1 inh)
CCOc1cc(N2CCOCC2)c(OCC)cc1NC(C)C(=O)N1CCN(CC)CC1 (centres undefined)	SENP8 block-1 58 (no result: SENP8 block-2, SENP6 inh, SENP7 block, Apaf-1 inh)
CC(C)C(=O)Nc1cccc(-c2cn3ccsc3n2)c1	Apaf-1 inh 67
COc1cc(OC)c(C(=O)/C=C/c2ccccc2)c(O)c1O	SENP8 block-1 45
COc1ccc(-c2ccc3oc(-c4ccsc4)cc(=O)c3c2)cc1F	none
Nc1cc2nc3ccccc3oc-2cc1=O	SENP8 block-1 44, Apaf-1 inh 48, SENP1 inh 33
CCOc1ccccc1NC(=O)Nc1ccc(Cl)cc1	SENP8 block-2 52, SENP6 inh 83, SENP7 block 72
COC(=O)C1=C(C(=O)OC)SC(=C2C(=S)C(C)(C)N(C(=O)C(C)C)c3ccccc32)S1	SENP8 block-1 46
CCN(CC(=O)Nc1ccc(C(=O)OC)cc1)C1CCCCC1	none
N/C(=N\OC(=O)c1ccccc1Cl)c1ccncc1	none
O=[N+]([O-])c1ccc(O)c(C=Nc2ccc3nc(-c4ccccc4)[nH]c3c2)c1	SENP6 inh 71.0, SENP7 block 64.0
Cc1cnc(-c2nc3ccccc3n2C(C(=O)Nc2c(C)cccc2C)C2CC2)cn1 (centres undefined)	none (no result: SENP8 block-2, SENP6 inh, SENP7 block, Apaf-1 inh)
CC1(C(=O)NS(=O)(=O)c2ccc(Cl)s2)CCN1C(=O)CCc1ccccc1 (centres undefined)	none (no result: SENP8 block-2, SENP6 inh, SENP7 block, Apaf-1 inh)
COC(=O)c1ccc2nc(Nc3nc4ccc(F)cc4s3)sc2c1	none (no result: SENP8 block-2, SENP6 inh, SENP7 block, Apaf-1 inh)
CCOc1cc(Br)c(Br)c(C=Nc2ccc(NC(C)=O)cc2)c1O	SENP1 inh 41.2
COc1cccc(/C=N/Nc2nn3cnnc3c3ccccc23)c1O	SENP1 inh 55
Cc1c(NC(=O)c2ccc([N+](=O)[O-])o2)cccc1-c1nc2ncccc2o1	none
FC(F)(F)c1cc(CCN2CCNC[C@H]2Cc2cccc3ccccc23)cc(C(F)(F)F)c1	Apaf-1 inh 72
COc1ccccc1-c1cccc([C@@H]2C[C@H]3[C@H](CON3C)CN2C)c1	none (no result: SENP8 block-2, SENP6 inh, SENP7 block, Apaf-1 inh)
CC1CCN(C(=O)CCc2nnc(-c3ccccc3)o2)CC1	none
COc1ccc(CCN2CCC(Nc3nc4ccccc4n3Cc3ccc(F)cc3)CC2)cc1	Apaf-1 inh 56
COc1cc2c3nnc(-c4ccc(F)cc4)c-3cn(Cc3cccc(C)c3)c2cc1OC	Apaf-1 inh 53
CC1=C(SCc2ccccc2)C(=O)c2ccccc2C1=O	none (no result: SENP8 block-2, SENP6 inh, SENP7 block, Apaf-1 inh)
COc1cc(C(=O)Nc2ccccn2)cc(OC)c1OC	none
O=Cc1cc(N=Nc2cccc(C(=O)O)c2)ccc1O	SENP8 block-2 97, SENP6 inh 95, SENP7 block 98
CCCCCC#CCC#CCC#CCC#CCCCC(=O)O	Apaf-1 inh 41 (no result: SENP8 block-1, SENP1 inh)
CCSc1nnc(NC(=O)c2cccc(OCc3c(C)noc3C)c2)s1	none
Nc1[nH]n2c(=O)c3c(nc2c1N=Nc1ccccc1)CCCC3	SENP8 block-1 53
C#CCOCCOCCOCCNc1nc(N2CCN(C(=O)CCCCCCCCCCNC(=O)Cn3cc(CCCCCN)nn3)CC2)nc(N2CCN(C(=O)CCCCCCCCCCNC(=O)[C@@H](CCC(=O)O)n3cc(CCCCCN)nn3)CC2)n1	Apaf-1 inh 58.8
NC1(C#Cc2ccc3oc(=O)c(-n4cc(C5(O)CCCCC5)nn4)cc3c2)CCCCC1	none
CC(=O)Oc1ccc(Cn2c(C)c(C(=O)NCc3cccc(C(F)(F)F)c3)sc2=O)cc1	none (no result: SENP8 block-2, SENP6 inh, SENP7 block, Apaf-1 inh)
COc1ccc2[nH]c3c(C)c4ccncc4c(C)c3c2c1	Apaf-1 inh 76
COc1cc(OC)cc(C(=O)NC(C(=O)Nc2ccc3c(c2)OCCO3)C(C)C)c1 (centres undefined)	none
CC(=O)/C(=N\Nc1ccccc1)Sc1nncn1C	none
Cc1nnc(NC(=O)c2ccc(N3CCCC3=O)cc2)s1	none
